Compound activity as filed in PubChem BioAssay.
The list is not random: actives were taken first. Their share in the collection is about 3.5%.
MrgX1 PAM = human MrgX1 positive allosteric modulation, primary screen; B-score at 10 µM; Q96LB2; hit rate 0.63% among 310,000; MrgX1-HEK293, Fluo-4 calcium flux, FDSS; stronger effect = higher value;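 active means plate-corrected calcium response at least 3 library SD above typical, normal starting fluorescence, not activating the receptor alone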;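 further: compound read alongside a low EC10 to EC30 dose of BAM8-22 agonist; peak minus trough fluorescence over baseline measured at the second addition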
Target sequence (Q96LB2 whole entry, looked up): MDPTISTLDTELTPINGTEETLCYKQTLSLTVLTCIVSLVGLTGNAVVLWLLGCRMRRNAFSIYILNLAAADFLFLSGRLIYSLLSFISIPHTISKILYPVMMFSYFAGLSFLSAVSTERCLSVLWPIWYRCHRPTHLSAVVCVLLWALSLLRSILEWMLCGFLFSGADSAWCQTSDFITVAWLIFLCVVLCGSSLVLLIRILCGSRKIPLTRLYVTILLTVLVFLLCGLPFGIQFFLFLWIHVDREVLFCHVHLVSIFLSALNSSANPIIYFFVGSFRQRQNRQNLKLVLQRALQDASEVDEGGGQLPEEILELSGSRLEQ
MrgX1 antag = antagonists of human MrgX1 receptor; AID 588676; MRGX1-HEK293 calcium flux, Fluo-4, BAM8-22 antagonism; stronger effect = lower value; Q96LB2; hit rate 1.3% among 310,000; B-score at 10 µM;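 active means calcium-response B-score plate-corrected more than 3 library SD below zero, starting fluorescence within 5 deviations, no agonist response on first addition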;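 further: peak minus trough fluorescence over baseline after final BAM8-22 challenge near maximal dose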
RGS4 block = human RGS4 inhibition | P49798 | HEK293 M3R/RGS4 inducible, Fluo-4 calcium flux; stronger effect = higher value; triggered by carbachol at its EC20 | B-score at 10 µM | hit rate 0.45% among 310,000 | AID 463165;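 active means B-score, a plate-corrected calcium signal, over three deviations above library mean, with baseline fluorescence within five deviations of library mean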;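 further: RGS4 expression induced by doxycycline in cells with stable M3 receptor; B-score is computed from the integrated fluorescence ratio over baseline after carbachol; higher B-score means a larger calcium signal and so more RGS4 inhibition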
Target sequence (P49798 whole entry, looked up): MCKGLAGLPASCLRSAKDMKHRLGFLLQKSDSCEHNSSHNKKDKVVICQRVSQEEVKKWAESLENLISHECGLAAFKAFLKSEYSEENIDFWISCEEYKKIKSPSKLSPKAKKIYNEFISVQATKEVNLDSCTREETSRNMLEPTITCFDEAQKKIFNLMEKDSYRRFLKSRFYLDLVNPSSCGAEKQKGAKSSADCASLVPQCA
MrgX1 agonist = activates human MrgX1 receptor signaling. MrgX1-HEK293 cells, Fluo-4 calcium fluorescence, agonist mode; stronger effect = higher value. B-score at 10 µM. hit rate 0.44% among 310,000. AID 588627;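 active means calcium response B-score plate-corrected fluorescence ratio at least 3 library SD, with starting fluorescence B-score inside 5 SD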
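Assay system: stable human MrgX1 HEK293 cell line. Quantity: 15,000 cells per well. Schedule: cells plated overnight, dye loaded 0.5 h 37 °C, 0.5 h room temperature. Detection: Fluo-4 NW calcium-flux fluorescence, kinetic read. Read-out basis: peak-minus-minimum fluorescence over baseline, converted to B scores. Control set: positive and negative control wells on each plate.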
RGS4 act = potentiators or activators of RGS4. HEK293 M3R/inducible RGS4, carbachol calcium flux Fluo4; stronger effect = lower value. B-score at 10 µM. hit rate 0.92% among 310,000;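 active means B-score of the integrated calcium signal more than 4 SD below the library mean, with starting fluorescence not abnormally high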;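 further: negative B-score means reduced calcium response which marks RGS4 activation or potentiation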
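Material: Inducible-RGS4 HEK293 cells carrying M3 receptor; also added: carbachol at ECmax as muscarinic agonist stimulus; incubation: compound preincubation 20 min at room temperature before agonist; signal: Fluo4-AM (2 µM) calcium-flux fluorescence, kinetic read; measure: integrated calcium ratio converted to B score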
MrgX1 allo conf = confirmation of human MrgX1 receptor positive allosteric modulators; MrgX1-HEK293, Fluo-4 calcium fluorescence, FDSS; hit rate 13% among 1,200; activation (ratio percentage), % at 10 µM; shares compounds with MrgX1 PAM;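 active means ratio at least 3 SD above the weak peptide control, stable starting fluorescence, no direct agonism earlier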;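 further: compound followed by low BAM8-22 agonist challenge near EC20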
MrgX1 antag conf = reconfirmed antagonist of human MrgX1 receptor signaling | shares compounds with MrgX1 antag | MrgX1-HEK293, BAM8-22 calcium flux, Fluo-4; stronger effect = lower value | remaining BAM8-22 calcium response % of control (stronger effect = lower value), % at 10 µM | hit rate 19% among 2,300 | AID 602420;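 active means remaining agonist calcium response no higher than 100% minus 3 SD of agonist-only control wells, with starting fluorescence near control levels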;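 further: agonist BAM8-22 given at a near maximal EC90 to ECmax level; peak minus minimum fluorescence divided by baseline after agonist addition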
HEK293 Ca flux = MrgX1 antagonist counter-screen hit in parental HEK293 cells. shares compounds with MrgX1 antag. Fluo-4 calcium fluorescence, FDSS. fluorescence ratio F(max-min)/F0 at 10 µM. hit rate 2% among 4,000. AID 624111;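 active means duplicate-averaged calcium fluorescence ratio at least three times the standard deviation of buffer wells, a nonspecific response in parental cells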
HEK293 Ca counter = activity in parental HEK293 cells without MrgX1; shares compounds with MrgX1 antag; hit rate 0.4% among 4,000; fluorescence ratio F(max-min)/F0 at 10 µM; parental HEK293 calcium flux, Fluo-4 fluorescence ratio; stronger effect = higher value; AID 624114;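 active means calcium fluorescence ratio, averaged over duplicates, at least 3 SD of the buffer-well ratio, meaning a nonspecific response in receptor-free cells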;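 further: untransfected parental HEK293 lacking MrgX1 used as counterscreen for MrgX1 allosteric activators; fluorescence change taken during the second addition on a kinetic imager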
HEK293 Ca cntr2 = activity in parental HEK293 cells lacking MrgX1 receptor. shares compounds with MrgX1 antag. Fluo-4 calcium fluorescence (FDSS); stronger effect = higher value. fluorescence ratio F(max-min)/F0 at 10 µM. hit rate 8.7% among 4,000. AID 624115;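 active means calcium fluorescence ratio at least three times the spread of buffer wells, meaning a non-specific response in parental cells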
Each line names hits and unclear results; the compound was inactive in the other large screens (follow-up assays come after a bar, where shown).

Cc1ccc2oc(C(=O)N3CCCCCC3)c(C)c2c1	MrgX1 PAM 6.47 | MrgX1 allo conf inactive | HEK293 Ca flux inactive | HEK293 Ca counter inactive | HEK293 Ca cntr2 inactive
O=C(CNCC1CCCO1)Nc1ccccc1N1CCCCCC1 (stereo unspecified)	MrgX1 PAM 6.9 | MrgX1 allo conf inactive | HEK293 Ca flux inactive | HEK293 Ca counter inactive | HEK293 Ca cntr2 inactive
CC1(C)c2ccccc2-c2nc3ccccc3cc2C1O (stereo unspecified)	MrgX1 PAM 9.61 | MrgX1 allo conf inactive | HEK293 Ca flux inactive | HEK293 Ca counter inactive | HEK293 Ca cntr2 inactive
COc1ccc(/C=C2/C(=O)C(C)(C(C)C)CCC2C)cc1 (stereo unspecified)	none
CC(=O)c1cc(-c2ccccc2)n(CCC(=O)NC(C)(C)C)c1C	none
O=C1c2ccccc2-c2c1cccc2C(=O)N1CCCCC1	none
NS(=O)(=O)c1cc(C(=O)NCCc2ccccn2)ccc1Cl	MrgX1 PAM 21 | MrgX1 allo conf inactive | HEK293 Ca flux inactive | HEK293 Ca counter inactive | HEK293 Ca cntr2 inactive
CC(=O)Cc1nsc(NC(=O)c2ccc(-c3cccc(Cl)c3)o2)n1	MrgX1 PAM 13 | MrgX1 allo conf 15% | HEK293 Ca flux inactive | HEK293 Ca counter inactive | HEK293 Ca cntr2 inactive
CCCCc1nc2cc(C(=O)NCc3cc(C)n(C)n3)ccc2o1	none
O=C(c1cc(-c2ccc(Cl)cc2Cl)on1)N1CCCC1	none
Cc1nnc(Sc2c(N)n(C)c(=O)n(C)c2=O)s1	MrgX1 PAM 11 | MrgX1 allo conf inactive | HEK293 Ca flux inactive | HEK293 Ca counter inactive | HEK293 Ca cntr2 inactive
CCc1cccc(NC(=O)c2ccc(NS(=O)(=O)c3c(C)noc3C)cc2)c1	MrgX1 PAM 15 | MrgX1 allo conf 15% | HEK293 Ca flux inactive | HEK293 Ca counter inactive | HEK293 Ca cntr2 inactive
O=C(NC1CCCCC1)c1c2c(nc3ccccc13)CCC2	none
CC(=O)Nc1ccc(S(=O)(=O)Nc2nc3ccccc3nc2Nc2cccc(S(N)(=O)=O)c2)cc1	none
c1ccc(-c2cc3c(N4CCCCC4)ncnc3s2)cc1	MrgX1 PAM 8.9 | MrgX1 allo conf inactive | HEK293 Ca flux inactive | HEK293 Ca counter inactive | HEK293 Ca cntr2 inactive
COc1ccccc1-n1c(SCC(=O)Nc2ccc(Br)cc2)nc(O)cc1=O	none
CC1CCC(C(C)C)C(OC(=O)CSc2nc(N)cc(=O)[nH]2)C1 (stereo unspecified)	none
O=C(Nc1nnc(SCc2ccccc2F)s1)C1=COCCO1	none
CC(Cl)C(=O)NNC(=O)CNS(=O)(=O)c1ccccc1 (stereo unspecified)	none
Cc1cc(C)c2cc3c(N)c(C(=O)N4CCOCC4)sc3nc2c1	none
O=C(c1ccc(N2CCN(C3CC(=O)N(Cc4cccs4)C3=O)CC2)cc1)c1cccnc1 (stereo unspecified)	MrgX1 PAM 9, MrgX1 antag -5.1 | MrgX1 allo conf 3.0% | MrgX1 antag conf 84% | HEK293 Ca flux inactive | HEK293 Ca counter inactive | HEK293 Ca cntr2 inactive
Cc1cc(OCC(=O)Nc2ccccc2N2CCCCC2)ccc1C(C)C	MrgX1 PAM 6.9 | MrgX1 allo conf inactive | HEK293 Ca flux inactive | HEK293 Ca counter inactive | HEK293 Ca cntr2 inactive
O=C(Nc1ccccc1OC(F)F)c1ccc(-n2cncn2)c([N+](=O)[O-])c1	none
O=C(Nc1ccc(Oc2ccc(NC(=O)Nc3ccccc3Cl)cc2)cc1)Nc1ccccc1Cl	none
Cc1sc2ncnc(N3CCC(C)CC3)c2c1C	MrgX1 PAM 18 | MrgX1 allo conf 4.3% | HEK293 Ca flux inactive | HEK293 Ca counter inactive | HEK293 Ca cntr2 inactive
CC(=O)Nc1sc(N/N=C/c2ccccc2)nc1-c1ccc(C)cc1	none
CCN1CCN(c2nc(Nc3ccc(NC(C)=O)cc3)nc(Nc3ccc(NC(C)=O)cc3)n2)CC1	MrgX1 PAM 29 | MrgX1 allo conf inactive | HEK293 Ca flux inactive | HEK293 Ca counter inactive | HEK293 Ca cntr2 inactive
O=C(CC1C(=O)NCCN1Cc1ccccc1)NCCN1CCCCC1=O (stereo unspecified)	MrgX1 PAM 9.4 | MrgX1 allo conf inactive | HEK293 Ca flux inactive | HEK293 Ca counter inactive | HEK293 Ca cntr2 inactive
CCC(C)(C)C1CCc2c(sc(NC(=O)c3ccccc3C(=O)O)c2C#N)C1 (stereo unspecified)	MrgX1 PAM 8.39, MrgX1 antag -6.37 | MrgX1 allo conf inactive | MrgX1 antag conf inactive | HEK293 Ca flux inactive | HEK293 Ca counter inactive | HEK293 Ca cntr2 56.6
CCOC(=O)N1CCN(C(=O)c2ccc3oc(CCCc4ccccc4)nc3c2)CC1	none
COc1ccc(C2=C(Nc3ccc(F)cc3)c3ccccc3C2=O)cc1	none
CCN(C(=O)COC(=O)C1CCN(S(=O)(=O)c2c(Cl)cccc2Cl)CC1)C1CCCCC1	none
Nc1ccc(Oc2ccc(Br)cc2)cc1	MrgX1 PAM 8.4 | MrgX1 allo conf inactive | HEK293 Ca flux inactive | HEK293 Ca counter inactive | HEK293 Ca cntr2 inactive
COc1cccc(N/C(SCc2ccccc2C)=C(/C#N)C(=O)NCc2cccs2)c1	none
COc1cccc(CNS(=O)(=O)c2cc3c4c(c2)CCN4C(=O)CC3)c1	none
COc1ccccc1NC(=O)N1c2ccc(F)cc2CCC1C (stereo unspecified)	MrgX1 PAM 10.1 | MrgX1 allo conf inactive | HEK293 Ca flux inactive | HEK293 Ca counter inactive | HEK293 Ca cntr2 inactive
CC1CCCC(NC(=O)Cn2cc3c(n2)CCCCC3)C1C (stereo unspecified)	MrgX1 PAM 6.5 | MrgX1 allo conf inactive | HEK293 Ca flux inactive | HEK293 Ca counter inactive | HEK293 Ca cntr2 inactive
CC(=O)/C(=N/Nc1ccc([N+](=O)[O-])cc1)N1CCCc2ccccc21	none
Cc1ccc(NCC(=O)Nc2ccc(Br)cc2)cc1F	MrgX1 PAM 8.1 | MrgX1 allo conf inactive | HEK293 Ca flux inactive | HEK293 Ca counter inactive | HEK293 Ca cntr2 inactive
C=CCS(=O)(=O)N1CCCC(Cc2ccccc2C)(C(=O)OCC)C1 (stereo unspecified)	none
CCc1[nH]nc(C(=O)N2CCCC(N3CCN(c4ccccc4C)CC3)C2)c1C (stereo unspecified)	none
COc1ccc(N=Cc2[nH]c3ccccc3c2O)cc1	none
O=C(O)c1c2c(nc3ccccc13)/C(=C/c1ccccc1[N+](=O)[O-])CCC2	none
